Measured values published in publication PMC3158287 (Nature chemical biology, 2011).
Residue numbers refer to the chain shown, from its start. Read-outs that look alike come from different tables or passages of the source.

Assays:
OSBP^V582M = biological target: T1, OSBP^V582M (Homo sapiens, UniProt P22059, V582M); experiment: [3H]25-OHC binding assay, OSBP V582M mutant
T1 sequence (P22059 1-807 V582M): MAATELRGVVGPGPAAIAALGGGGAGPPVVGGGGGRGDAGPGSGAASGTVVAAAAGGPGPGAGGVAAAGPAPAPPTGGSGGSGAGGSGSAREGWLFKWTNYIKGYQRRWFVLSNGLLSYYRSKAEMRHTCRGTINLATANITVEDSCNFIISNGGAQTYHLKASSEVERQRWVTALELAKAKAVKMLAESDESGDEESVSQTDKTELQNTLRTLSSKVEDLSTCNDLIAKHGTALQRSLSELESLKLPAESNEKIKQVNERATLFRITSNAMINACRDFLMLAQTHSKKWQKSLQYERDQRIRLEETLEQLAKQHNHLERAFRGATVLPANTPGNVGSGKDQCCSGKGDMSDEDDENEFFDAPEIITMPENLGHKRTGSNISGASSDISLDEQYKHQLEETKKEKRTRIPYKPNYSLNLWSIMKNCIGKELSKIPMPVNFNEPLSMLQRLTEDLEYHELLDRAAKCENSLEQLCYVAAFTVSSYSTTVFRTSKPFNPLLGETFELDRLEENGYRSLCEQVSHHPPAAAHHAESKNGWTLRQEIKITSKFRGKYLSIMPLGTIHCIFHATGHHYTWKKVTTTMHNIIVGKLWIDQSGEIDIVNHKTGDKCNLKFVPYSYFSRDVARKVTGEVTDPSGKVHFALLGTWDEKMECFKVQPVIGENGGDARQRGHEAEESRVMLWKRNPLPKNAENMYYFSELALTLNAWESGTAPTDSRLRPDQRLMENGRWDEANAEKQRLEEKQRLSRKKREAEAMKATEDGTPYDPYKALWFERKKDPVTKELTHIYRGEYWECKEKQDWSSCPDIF

OSBP = biological target: T2, OSBP (Homo sapiens, UniProt P22059); experiment: OSBP protein levels by western blotting; format: cell-based; settings: HCT-116 cells
T2 sequence (P22059 1-807): T1 sequence (P22059 1-807 V582M) with M582V
Procedure, shortened: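 HCT-116 cells were treated with test compound at 50 nM or 10 nM over a time course including 24 h. Some samples also received proteasome inhibitor MG-132 or lactacystin. OSBP was measured by western blotting with polyclonal rabbit anti-OSBP (N-terminus) antibody. Data are n = 3, compared with vehicle-treated cells by two-tailed Student's t-test.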

human cancer cell lines = settings: cited from earlier work
[1] = system: HeLa cells overexpressing wild-type OSBP; experiment: Overexpression-viability assay, wild-type OSBP-Myc-His; format: cell-based, human; settings: 48 h, versus lacZ
OSBP^M446W = biological target: T3, OSBP^M446W (Homo sapiens, UniProt P22059, M446W); experiment: [3H]25-OHC binding assay, OSBP M446W mutant
T3 sequence (P22059 1-807 M446W): T1 sequence (P22059 1-807 V582M) with M446W, M582V

HCT-116 cells = experiment: Suppression of antiproliferative activity by 25-OHC coadministration; format: cell-based, human
Procedure, shortened: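 HCT-116 p21+/+ and p21−/− cells were seeded in 96-well plates and rested 24 h. A time-zero plate was read with CellTiter-Blue (resazurin) after 90 min at 37 °C, fluorescence 544 nm ex / 590 nm em. Serially diluted test compound was added as 4× solution. Viability was re-read at 48 h and GI50 derived. For coadministration, 10 μM 25-OHC was added with test compound at 250 nM or 10 nM.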

For COc1ccc(C(=O)O[C@H]2[C@H](O[C@@H]3[C@@H](OC(C)=O)[C@H](O[C@H]4C[C@H]5[C@@H]6CC=C7C[C@@H](O)CC[C@]7(C)[C@H]6CC[C@]5(C)[C@@]4(O)[C@H](C)C(=O)CCC(C)C)OC[C@@H]3O)OC[C@@H](O)[C@@H]2O)cc1 [OSW-1], the Ki (OSBP^V582M; read-out: Ki, OSBP^V582M, competition with [3H]25-OHC, mean ± s.d.) is listed as 46 nM, the “Reduction in OSBP protein levels” value (OSBP; 10 nM, 24 h) is listed as “approximately 75%” and the “GI50 (half-maximal inhibitory concentration)” value (human cancer cell lines) is listed as “nanomolar range”. The “Desensitization factor by OSBP overexpression (relative GI30)” value [1] was 2–5, the Ki (OSBP^M446W; read-out: Ki, OSBP^M446W, competition with [3H]25-OHC, mean ± s.d.) was 18 nM and the “Growth inhibition when administered alone” value (HCT-116 cells; 10 nM, HCT-116 cells, 48 h) was over 75%. The “Effect of 10 μM 25-OHC coadministration on growth inhibition” value (HCT-116 cells; HCT-116 cells, 250 nM cephalostatin 1 or 10 nM OSW-1) was “nearly complete desensitization”.

In the case of CC(C)=CCC/C(C)=C/Cc1c(O)cc(/C=C/c2cc(O)c3c(c2)C[C@@H]2C(C)(C)[C@H](O)[C@H](O)C[C@@]2(C)O3)cc1O [schweinfurthin A], the Ki (OSBP^V582M) is listed as 37 nM, the “Effect on OSBP levels (compound alone)” value (OSBP; 25-OHC 10 μM) is listed as “no effect” and the “GI50 (half-maximal inhibitory concentration)” value (human cancer cell lines) is listed as “nanomolar range”. For the same compound, the “Desensitization factor by OSBP overexpression (relative GI30)” value [1] was 2–5, the Ki (OSBP^M446W) was 60 nM and the “Effect of 25-OHC coadministration on antiproliferative activity” value (HCT-116 cells; HCT-116 and HeLa cell lines) was “desensitized cells to schweinfurthin A, although to a lesser degree”.
